According to ChEMBL document CHEMBL1212790, “Triclosan resistance of Pseudomonas aeruginosa PAO1 is due to FabV, a triclosan-resistant enoyl-acyl carrier protein reductase” (2010):
Values after ≈ are worked out from the molar mass of the structure shown. Active and inactive are the calls of the source. The rule behind the calls is not given here.

Assays:
Pseudomonas aeruginosa [1] = experiment: Inhibition of Pseudomonas aeruginosa PA0170 fabV assessed as reduction of Enoyl-[acyl-carrier-protein] reductase activity at 15 ug/ml
Summary of the method: (§1)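 Cell-extract ENR assay (70 μl) in 0.1 M sodium phosphate pH 7.5 with 0.1 mM NADH and 2 μg of cell extract. Started with 100 μM trans-2-decenoyl-ACP, with or without 15 μg/ml triclosan. NADH-dependent activity followed as the drop in A340. Means plus standard deviations of three experiments.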

Escherichia coli [2] = experiment: Antibacterial activity against Escherichia coli W3110 containing empty vector pBluescript at 37 deg C; format: functional
Summary of the method: (§2)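 Triclosan MIC on LB agar plates carrying serial dilutions of triclosan; cells plated and plates incubated at 37°C. MIC taken as the triclosan concentration of the first plate without growth. E. coli hosts (W3110, MG1655) carried pBluescript SK(+)-derived plasmids encoding fabV or fabI, or the empty vector.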

Pseudomonas aeruginosa [3] = experiment: Inhibition of Pseudomonas aeruginosa PA0170 fabV assessed as reduction of [1-14C]acetate incorporation into phospholipids
Pseudomonas aeruginosa [4] = experiment: Inhibition of wild type Pseudomonas aeruginosa ENR at 15 ug/ml; summary of the method: as §1
[5] = molecular target: T1, Enoyl-[acyl-carrier-protein] reductase [NADH] FabI (Pseudomonas aeruginosa) (UniProt Q9ZFE4); experiment: Inhibition of Pseudomonas aeruginosa PAO272 fabI assessed as reduction of Enoyl-[acyl-carrier-protein] reductase activity at 15 ug/ml; summary of the method: as §1
T1 sequence (whole entry): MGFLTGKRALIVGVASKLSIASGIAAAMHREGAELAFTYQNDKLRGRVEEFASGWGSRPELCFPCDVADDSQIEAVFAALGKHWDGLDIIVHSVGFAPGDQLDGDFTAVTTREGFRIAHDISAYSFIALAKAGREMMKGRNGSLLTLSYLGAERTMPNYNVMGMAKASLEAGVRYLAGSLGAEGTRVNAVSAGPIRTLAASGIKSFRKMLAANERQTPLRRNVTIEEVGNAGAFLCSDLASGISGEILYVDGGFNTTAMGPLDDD

Pseudomonas aeruginosa [6] = experiment: Antibacterial activity against Pseudomonas aeruginosa PA0272 lacking fabI assessed as microbial growth inhibition
Pseudomonas aeruginosa [7] = experiment: Inhibition of Pseudomonas aeruginosa fabV activity assessed as conversion of […] at 1000 ug/ml in presence of 2.5 M urea
Summary of the method: (§3)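 3-Hydroxydecanoyl-ACP dehydrated to trans-2-decenoyl-ACP with E. coli FabZ, then split into tubes holding dried triclosan (added from an ethanol stock and dried down). Purified His-tagged PaFabV or PaFabI added; reduction in 0.1 M sodium phosphate pH 7.0 with NADH, 1 h. Products resolved by conformationally sensitive PAGE with 2.5 M urea and Coomassie staining.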

[8] = molecular target: T1, Enoyl-[acyl-carrier-protein] reductase [NADH] FabI (Pseudomonas aeruginosa); experiment: Inhibition of Pseudomonas aeruginosa fabI activity assessed as conversion of 3-hydroxydecanoyl-ACP to trans-2-decenoyl-ACP at 10 ug/ml in presence of 2.5 M urea; summary of the method: as §3
Escherichia coli [9] = experiment: Antibacterial activity against Escherichia coli MG1655 containing pZL19 expressing Escherichia coli fabI gene assessed as microbial growth inhibition; format: functional; summary of the method: as §2
Escherichia coli [10] = experiment: Antibacterial activity against Escherichia coli MG1655 pZL16 expressing Pseudomonas aeruginosa fabV gene assessed as microbial growth inhibition; format: functional; summary of the method: as §2
Escherichia coli [11] = experiment: Antibacterial activity against Escherichia coli W3110 containing pZL19 expressing sEscherichia coli fabI gene assessed as microbial growth inhibition; format: functional; summary of the method: as §2
Escherichia coli [12] = experiment: Antibacterial activity against Escherichia coli W3110 containing pZL16 expressing sPseudomonas aeruginosa fabV gene assessed as microbial growth inhibition; format: functional; summary of the method: as §2
Pseudomonas aeruginosa [13] = experiment: Antibacterial activity against Pseudomonas aeruginosa PA0170 lacking fabV gene assessed as microbial growth inhibition
[14] = molecular target: T1, Enoyl-[acyl-carrier-protein] reductase [NADH] FabI (Pseudomonas aeruginosa); experiment: Inhibition of Pseudomonas aeruginosa PAO272 fabI assessed as reduction of [1-14C]acetate incorporation into phospholipids
Escherichia coli [15] = experiment: Antibacterial activity against Escherichia coli W3110 containing pZL17 expressing Pseudomonas aeruginosa fabI gene assessed as microbial growth inhibition; format: functional; summary of the method: as §2
Escherichia coli [16] = experiment: Antibacterial activity against Escherichia coli MG1655 pZL17 expressing Pseudomonas aeruginosa fabI gene assessed as microbial growth inhibition; format: functional; summary of the method: as §2
Pseudomonas aeruginosa [17] = experiment: Antibacterial activity against Pseudomonas aeruginosa PA01 assessed as microbial growth inhibition; format: functional
Pseudomonas aeruginosa [18] = experiment: Inhibition of wild type Pseudomonas aeruginosa ENR assessed as reduction of [1-14C]acetate incorporation into phospholipids
Escherichia coli [19] = experiment: Antibacterial activity against Escherichia coli MG1655 containing empty vector pBluescript assessed as microbial growth inhibition; format: functional; summary of the method: as §2
Pseudomonas aeruginosa [20] = experiment: Activity of Pseudomonas aeruginosa PA0170 fabV in presence of 100 uM NADH
Summary of the method: (§4)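 Cell extracts (2 μg) of the P. aeruginosa deletion strains (PAO170 ΔfabV, PAO272 ΔfabI) were assayed for NADH-dependent enoyl-ACP reductase activity in 70 μl of 0.1 M sodium phosphate pH 7.5 with 0.1 mM NADH. Reactions were started with 100 μM trans-2-decenoyl-ACP and run with or without 15 μg/ml triclosan. Values are means plus standard deviations of three experiments.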

[21] = compound: C/C=C/C(=O)SCCNC(=O)CCNC(=O)[C@@H](O)C(C)(C)COP(=O)(O)OP(=O)(O)OC[C@H]1O[C@@H](n2cnc3c(N)ncnc32)[C@H](O)[C@@H]1OP(=O)(O)O; experiment: Inhibition of Pseudomonas aeruginosa PAO272 fabI in presence of 100 uM NADH; summary of the method: as §4

## Oc1cc(Cl)ccc1Oc1ccc(Cl)cc1Cl [TRICLOSAN]
Pseudomonas aeruginosa [1]
  inhibition: 15%
Escherichia coli [2]
  MIC: 0.2 µg/mL (≈ 0.691 µM)
Pseudomonas aeruginosa [3]
  inhibition: Active
Pseudomonas aeruginosa [4]
  inhibition: 29%
[5]
  inhibition: inactive
Pseudomonas aeruginosa [6]
  MIC: > 2000 µg/mL
Pseudomonas aeruginosa [7]
  inhibition: inactive
[8]
  inhibition: Active
Escherichia coli [9]
  MIC: 3 µg/mL (≈ 10.4 µM)
Escherichia coli [10]
  MIC: > 2000 µg/mL
Escherichia coli [11]
  MIC: 3 µg/mL (≈ 10.4 µM)
Escherichia coli [12]
  MIC: > 2000 µg/mL
Pseudomonas aeruginosa [13]
  MIC: 1 µg/mL (≈ 3.45 µM)
[14]
  inhibition: inactive
Escherichia coli [15]
  MIC: 4 µg/mL (≈ 13.8 µM)
Escherichia coli [16]
  MIC: 4 µg/mL (≈ 13.8 µM)
Pseudomonas aeruginosa [17]
  MIC: > 2000 µg/mL
Pseudomonas aeruginosa [18]
  inhibition: inactive
Escherichia coli [19]
  MIC: 0.2 µg/mL (≈ 0.691 µM)

## C/C=C/C(=O)SCCNC(=O)CCNC(=O)[C@@H](O)C(C)(C)COP(=O)(O)OP(=O)(O)OC[C@H]1O[C@@H](n2cnc3c(N)ncnc32)[C@H](O)[C@@H]1OP(=O)(O)O
Pseudomonas aeruginosa [20]
  Km: 704 µM
  Vmax: 7.9 nmol/min/mg

B1: Enoyl-[acyl-carrier-protein] reductase [NADH] FabI (Pseudomonas aeruginosa), Q9ZFE4 (protein)
chain: MGFLTGKRALIVGVASKLSIASGIAAAMHREGAELAFTYQNDKLRGRVEEFASGWGSRPELCFPCDVADDSQIEAVFAALGKHWDGLDIIVHSVGFAPGDQLDGDFTAVTTREGFRIAHDISAYSFIALAKAGREMMKGRNGSLLTLSYLGAERTMPNYNVMGMAKASLEAGVRYLAGSLGAEGTRVNAVSAGPIRTLAASGIKSFRKMLAANERQTPLRRNVTIEEVGNAGAFLCSDLASGISGEILYVDGGFNTTAMGPLDDD
[21]
  Km: 4.7 µM
  Vmax: 1.5 nmol/min/mg
